One assay is filed under the species Rattus norvegicus. As to the kind of experiment: Compound was tested for antagonist activity on rat ileum longitudinal smooth muscle. It is filed as functional. The settings on record: read-out: pA2 (converted).
Assay [1] has as its target T1, B2 bradykinin receptor (Homo sapiens) (UniProt P30411).
T1 sequence (whole entry): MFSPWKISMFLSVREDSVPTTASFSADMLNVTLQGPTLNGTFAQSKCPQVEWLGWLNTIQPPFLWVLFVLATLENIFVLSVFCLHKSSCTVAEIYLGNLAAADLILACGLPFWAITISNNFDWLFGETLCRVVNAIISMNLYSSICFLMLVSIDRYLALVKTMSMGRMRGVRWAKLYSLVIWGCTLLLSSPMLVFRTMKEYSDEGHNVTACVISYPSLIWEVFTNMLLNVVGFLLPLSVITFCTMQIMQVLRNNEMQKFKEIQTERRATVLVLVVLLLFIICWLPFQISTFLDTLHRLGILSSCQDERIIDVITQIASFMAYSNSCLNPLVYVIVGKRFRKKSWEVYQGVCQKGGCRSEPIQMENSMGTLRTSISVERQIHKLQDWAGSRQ
As to the kind of experiment: Binding affinity towards human cloned B2 receptor was determined using [3H]BK as radioligand; Inactive.

In assay [2] the target is T2, B1 bradykinin receptor (Homo sapiens) (UniProt P46663).
T2 sequence (whole entry): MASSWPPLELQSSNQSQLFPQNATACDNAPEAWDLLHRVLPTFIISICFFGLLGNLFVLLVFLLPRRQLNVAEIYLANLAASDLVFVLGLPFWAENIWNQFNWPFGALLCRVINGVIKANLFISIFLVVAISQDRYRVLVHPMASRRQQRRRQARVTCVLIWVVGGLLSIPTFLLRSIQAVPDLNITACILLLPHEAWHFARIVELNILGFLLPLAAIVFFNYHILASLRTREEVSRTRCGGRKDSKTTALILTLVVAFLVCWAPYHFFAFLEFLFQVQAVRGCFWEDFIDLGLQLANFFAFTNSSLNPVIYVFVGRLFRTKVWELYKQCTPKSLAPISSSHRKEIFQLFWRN
Put plainly: Binding affinity towards human cloned B1 receptor was determined using [3H][des-Arg10-Leu9]-kallidin as radioligand; No significant affinity at 10 uM.

Assay [3] concerns the target T2, B1 bradykinin receptor (Homo sapiens). Put plainly: Binding affinity towards human cloned B1 receptor was determined using [3H][des-Arg10-Leu9]-kallidin as radioligand; No significant affinity at 10E-5 M.
In the next assay the target is T3, B1 bradykinin receptor (Homo sapiens, UniProt P46663).
T3 sequence (P46663 whole entry): T2 sequence (whole entry)
Put plainly: Binding affinity towards human cloned B1 receptor was determined using [3H][des-Arg10-Leu9]-kallidin as radioligand.

Another assay is filed under the species Homo sapiens. As to the kind of experiment: Competitive inhibition of the contraction of the human umbilical vein induced by the potent B1 receptor agonist [des-Arg10]-kallidin. In kind it is functional. As to conditions: read-out: pA2 (converted). The method, boiled down: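 Human umbilical vein rings (3-4 mm) incubated overnight at 37 °C in Krebs (B1 induction), then set in organ baths at 37 °C, 95% O2/5% CO2, stretched to 1 g. Antagonist or vehicle 15 min before [des-Arg10]-kallidin concentration-response curve (one per ring), expressed as % of 1 µM U46619 maximal contraction.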

A further assay concerns the target T4, B2 bradykinin receptor (Homo sapiens, UniProt P30411).
T4 sequence (P30411 whole entry): T1 sequence (whole entry)
As to the kind of experiment: Binding affinity towards human cloned B2 receptor was determined using [3H]BK as radioligand.

Active and inactive are the calls of the source. The rule behind the calls is not given here. Square brackets hold non-standard residues; d marks the D form. Peptide text beside a SMILES is read from it. ξ: configuration not given here. Oic(3aξ,7aξ) = O=C(O)[C@@H]1CC2CCCCC2N1; Tic = O=C(O)[C@@H]1Cc2ccccc2CN1; Aun = NCCCCCCCCCCC(=O)O

What is called Ki is a dissociation constant, usually derived from enzyme kinetics or from competition with a known ligand. Low values mean higher affinity, high ones lower affinity.

`NC(N)=NCCC[C@H](NC(=O)[C@@H](N)CCCN=C(N)N)C(=O)NCCCCCCCCCCC(=O)N[C@@H](CO)C(=O)N1Cc2ccccc2C[C@H]1C(=O)N1C2CCCCC2C[C@H]1C(=O)O` (stereo partly specified) (H-RR[Aun]S[Tic][Oic(3aξ,7aξ)]-OH): the Kb in the assay listed under Rattus norvegicus is 79.4 nM. Turning to `N=C(N)NCCCC(NC(=O)C1CCNCC1)C(=O)N1CCC2(CC1)C(=O)N(CC(=O)NC(CO)C(=O)N[C@@H]1CSc3ccccc3N(CC(=O)O)C1=O)CN2CCc1ccccc1` (stereo partly specified), in assay [1], the NA entry was “inactive”. Besides, in assay [2], the NS entry is “inactive”. On to `C[C@@H](O)[C@H](NC(=O)CN1CN(CCc2ccccc2)C2(CCN(C(=O)[C@H](CCCN=C(N)N)NC(=O)[C@@H](N)CCCCN)CC2)C1=O)C(=O)N[C@@H]1CSc2ccccc2N(CC(=O)O)C1=O`, for which the NA result in assay [1] was “inactive”.

Turning to `NCCCC[C@H](N)C(=O)N[C@@H](CCCN=C(N)N)C(=O)N1CCC2(CC1)CN(CC(=O)N[C@@H]1CSc3ccccc3N(CC(=O)O)C1=O)C(=O)N2CCc1ccccc1`, in assay [1], the NA result was “inactive”. As for `N=C(N)NCCCCC(=O)NC(CCCNC(=N)N)C(=O)N1CCC2(CC1)C(=O)N(CC(=O)NC(CO)C(=O)N[C@@H]1CSc3ccccc3N(CC(=O)O)C1=O)CN2CCc1ccccc1` (stereo partly specified), in assay [1], the NA result was “inactive”. Further, the NS entry in assay [2] is “inactive”.

For the compound `NCCCC[C@H](N)C(=O)N[C@@H](CCCN=C(N)N)C(=O)N1CCC2(CC1)C(=O)N(CC(=O)N[C@@H](CO)C(=O)N[C@@H]1CSc3ccccc3N(CC(=O)O)C1=O)CN2CCC1Cc2ccccc2C1`, in assay [3], the NS result is “inactive”. Further, the NA entry in assay [1] was “inactive”. In the case of `C[C@H](NC(=O)[C@@H](N)CCCCN)C(=O)N1CCC2(CC1)C(=O)N(CC(=O)N[C@@H](CO)C(=O)N[C@@H]1CSc3ccccc3N(CC(=O)O)C1=O)CN2CCc1ccccc1`, in assay [1], the NA entry is “inactive”. Further, the NS result in assay [2] was “inactive”. For `C[C@H](N)C(=O)N[C@@H](CCCN=C(N)N)C(=O)N1CCC2(CC1)C(=O)N(CC(=O)N[C@@H](CO)C(=O)N[C@@H]1CSc3ccccc3N(CC(=O)O)C1=O)CN2CCc1ccccc1`, the NA result in assay [1] is “inactive”. Besides, the NS entry in assay [2] was “inactive”. For `C[C@H](NC(=O)CN1CN(CCc2ccccc2)C2(CCN(C(=O)[C@H](CCCN=C(N)N)NC(=O)[C@@H](N)CCCCN)CC2)C1=O)C(=O)N[C@@H]1CSc2ccccc2N(CC(=O)O)C1=O`, the NA result in assay [1] was “inactive”. For the compound `NCCCC[C@H](N)C(=O)N[C@@H](CCCN=C(N)N)C(=O)N1CCC2(CC1)C(=O)N(CC(=O)N[C@@H](CO)C(=O)N[C@@H]1CSc3ccccc3N(CC(=O)O)C1=O)CN2CCc1ccccc1`, the Ki at B1 bradykinin receptor is 24.1 nM; on B2 bradykinin receptor, 11900 nM. Also, the Kb in the assay filed under Homo sapiens was 794 nM. For `NCc1ccc(C(=O)NC(CCCN=C(N)N)C(=O)N2CCC3(CC2)C(=O)N(CC(=O)NC(CO)C(=O)N[C@@H]2CSc4ccccc4N(CC(=O)O)C2=O)CN3CCc2ccccc2)cc1` (stereo partly specified), the NA entry in assay [1] is “inactive”. The NS result in assay [2] is “inactive”. `NCCCC[C@H](N)C(=O)N[C@@H](CCCN=C(N)N)C(=O)N1CCC2(CC1)C(=O)N(CC(=O)N[C@@H](CO)C(=O)N[C@@H]1CSc3ccccc3N(CC(=O)O)C1=O)CN2c1ccccc1`: the NS result in assay [3] is “inactive”. In addition, in assay [1], the NA entry was “inactive”.

These data come from ChEMBL document CHEMBL1133747, “A rational approach to the design and synthesis of a new bradykinin B(1) receptor antagonist” (J Med Chem, 2000).
